# Experimental data published in ChEMBL document CHEMBL4765399, “Design, synthesis, and biological evaluation of 5-((8-methoxy-2-methylquinolin-4-yl)amino)-1H-indole-2-carbohydrazide derivatives as novel Nur77 modulators” (Eur J Med Chem, 2020).
# The source made the active and inactive calls. No cut-off for these calls is given here.
# Legend:
# [1] = tested on: HepG2; experiment: Upregulation of Nur77 expression in human HepG2 cells incubated for 6 hrs by Western blot analysis; format: functional, cell-based; conditions: dose 0.5-2 µM
# Method in brief: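 HepG2, QGY-7703 and SMMC-7721 cells treated with the indicated concentrations for 6 h. HepG2 also given 2.0 µM over a time course. Lysis in RIPA with protease and phosphatase inhibitors; 40-80 µg protein by SDS-PAGE, nitrocellulose transfer. Membranes blocked with 5% milk, primary antibody overnight, HRP secondary, chemiluminescence. GAPDH as loading control.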
# [2] = molecular target: T1, Nuclear receptor subfamily 4immunitygroup A member 1 (Homo sapiens, UniProt P22736); experiment: Modulation of Nur77 in human HepG2 cells assessed as induction of mitochondrial translocation at 2 uM incubated for 6 hrs by Mito-tracker based confocal microscopy; conditions: Mitochondria, filed as modulator
# Method in brief: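 HepG2 cells given 2.0 µM for 6 h, then stained with anti-Nur77 antibody plus Mito-tracker. Cells fixed in 4% paraformaldehyde for 20 min, permeabilized with 0.1% Triton X-100, blocked with 5% BSA. Anti-Nur77 (1:500) for 1 h, then FITC- or Cy3-conjugated anti-rabbit IgG for 1 h. Imaged by confocal microscopy.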
# [3] = molecular target: T1, Nuclear receptor subfamily 4immunitygroup A member 1; experiment: Modulation of Nur77 in human HepG2 cells assessed as induction of endoplasmic reticulum translocation at 2 uM incubated for 6 hrs by ER-tracker based confocal microscopy; format: subcellular; conditions: filed as modulator
# Method in brief: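 HepG2 exposed to 2.0 µM for 6 h, then co-stained with Nur77 antibody and ER tracker; confocal imaging.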
# [4] = tested on: HepG2; experiment: Induction of morphological changes in human HepG2 cells assessed as vesicles accumulation at 1 to 2 uM incubated for 6 to 12 hrs by phase contrast microscopic analysis; format: functional, cell-based; conditions: dose 1-2 µM, time 6-12 hrs
# Method in brief: (§1)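 HepG2 cells given graded concentrations; morphology monitored at set time points by phase-contrast optical microscopy.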
# [5] = tested on: HepG2; experiment: Induction of morphological changes in human HepG2 cells assessed as reduction in cell number at 1 to 2 uM incubated for 6 to 12 hrs by phase contrast microscopic analysis; format: functional, cell-based; conditions: dose 1-2 µM, time 6-12 hrs; method in brief: as §1
# [6] = tested on: SMMC-7721; experiment: Induction of autophagy in human SMMC-7721 cells assessed as increase in LC3-II expression measured after 12 hrs by Western blot analysis; format: functional, cell-based; conditions: dose 0.5-2 µM
# Method in brief: (§2)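 HepG2, QGY-7703 and SMMC-7721 treated with graded concentrations for 12 h. Lysed in RIPA with inhibitors; 40-80 µg protein separated by SDS-PAGE, blotted to nitrocellulose, blocked 1 h in 5% milk, primary antibodies overnight (LC3, Beclin1, Bip, CHOP, TRB3), HRP secondaries, chemiluminescence.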
# [7] = tested on: SMMC-7721; experiment: Induction of autophagy in human SMMC-7721 cells assessed as increase in Beclin 1 expression measured at 12 hrs by Western blot analysis; format: functional, cell-based; conditions: dose 0.5-2 µM; method in brief: as §2
# [8] = tested on: QGY-7703; experiment: Induction of endoplasmic reticulum stress in human QGY-7703 cells assessed as increase in bip protein expression incubated for 12 hrs by Western blot analysis; format: functional, cell-based; conditions: dose 0.5-2 µM; method in brief: as §2
# [9] = tested on: SMMC-7721; experiment: Induction of endoplasmic reticulum stress in human SMMC-7721 cells assessed as increase in bip protein expression incubated for 12 hrs by Western blot analysis; format: functional, cell-based; conditions: dose 0.5-2 µM; method in brief: as §2
# [10] = tested on: QGY-7703; experiment: Induction of endoplasmic reticulum stress in human QGY-7703 cells assessed as increase in CHOP protein expression incubated for 12 hrs by Western blot analysis; format: functional, cell-based; conditions: dose 0.5-2 µM; method in brief: as §2
# [11] = tested on: HepG2; experiment: Induction of endoplasmic reticulum stress in Nur77 […] human HepG2 cells assessed as TRB3 protein expression at 2 uM incubated for 12 hrs by Western blot analysis; format: functional, cell-based
# Method in brief: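 HepG2 and shNur77 HepG2 exposed to DMSO or 2.0 µM for 6 and 12 h; lysates immunoblotted for TRB3, Bip, CHOP and Nur77 (SDS-PAGE, nitrocellulose, overnight primary antibodies, HRP secondary, chemiluminescence).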
# [12] = tested on: HepG2; experiment: Induction of endoplasmic reticulum stress in human HepG2 cells assessed as increase in bip expression at 2 uM measured after 1 to 4 hrs by Western blot analysis; format: functional, cell-based; conditions: time 1-4 hrs
# Method in brief: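 HepG2 exposed to 2.0 µM over a time course; Nur77, Bip, p-EIF2a, TRB3 and LC3 levels followed by Western blot of RIPA lysates.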
# [13] = tested on: HepG2; experiment: Antitumor activity against human HepG2 cells xenografted in BALB/c mouse assessed as tumor weight at 10 mg/kg/day, ip administered for 15 days (reference value: 0.86 +/- 0.18 g); format: functional; conditions: dose 20 mg/kg/day; time 15 day; in the assay text read “20 mg/kg/day” for “10 mg/kg/day”
# Method in brief: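 Subcutaneous flank xenograft of 5×10^6 HepG2 cells in 4-week-old male Balb/c nude mice. At about 100 mm³, 15 mice were randomized into three groups: vehicle, 10 or 20 mg/kg i.p. daily for 15 days. Tumor size was measured every day, and tumors were excised and weighed at the end.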
# [14] = tested on: Mus musculus; experiment: Upregulation of Nur77 expression in tumor tissue of BALB/c mouse xenografted with human HepG2 cells at 10 to 20 mg/kg/day, ip administered for 15 days by immunohistochemical analysis; format: functional, organism-based; conditions: dose 10-20 mg/kg/day, time 15.0 day
# Method in brief: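 Tumours taken from HepG2 xenograft mice after 15 days of daily i.p. dosing (10 or 20 mg/kg) or vehicle. Fixed in 4% paraformaldehyde, paraffin-embedded, cut into 5 µm sections. Immunostained with anti-Nur77 at 1:200.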
# [15] = molecular target: T1, Nuclear receptor subfamily 4immunitygroup A member 1; experiment: Binding affinity to Nur77 ligand binding domain (unknown origin) at 10 uM by surface plasmon resonance analysis; conditions: filed as modulator
# Method in brief: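 Single-concentration SPR screen at 10.0 µM against Nur77-LBD; binding given as RU response.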
# [16] = molecular target: T1, Nuclear receptor subfamily 4immunitygroup A member 1; experiment: Binding affinity to Nur77 ligand binding domain (unknown origin) assessed as fast association/dissociation kinetics by surface plasmon resonance analysis; conditions: filed as modulator
# Method in brief: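 SPR with Nur77-LBD, analyte injected at a series of concentrations; KD (equilibrium dissociation constant) and association/dissociation kinetics derived from the sensorgrams.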
# [17] = tested on: HepG2; experiment: Induction of apoptosis in human HepG2 cells assessed as live cells at 1 uM incubated for 12 hrs by Annexin V-FITC/PI staining based flow cytometry (reference value: 94%); format: functional
# [18] = tested on: HepG2; experiment: Induction of apoptosis in human HepG2 cells assessed as late apoptotic cells at 2 uM incubated for 12 hrs by Annexin V-FITC/PI staining based flow cytometry (reference value: 1.1 to 2.75%); format: functional
# [19] = tested on: HepG2; experiment: Induction of endoplasmic reticulum stress in human HepG2 cells transfected with shNur77 assessed as increase in PDI protein expression at 2 uM incubated for 6 hrs by confocal microsocopic analysis; format: functional, cell-based
# Method in brief: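 HepG2, or HepG2 plus shNur77 HepG2, treated with 2.0 µM for 6 h, fixed in 4% paraformaldehyde 20 min, permeabilised 0.1% Triton X-100, blocked in 5% BSA, stained with PDI antibody and imaged by confocal fluorescence microscopy.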
# [20] = tested on: HepG2; experiment: Antitumor activity against human HepG2 cells xenografted in BALB/c mouse assessed as sparser and vacuolated cells in tumor tissue at 10 to 20 mg/kg/day, ip for 15 days by hematoxylin and eosin staining based microscopic analysis; format: functional, organism-based; conditions: dose 10-20 mg/kg/day, time 15.0 day
# Method in brief: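 H&E staining of 4% paraformaldehyde-fixed, paraffin-embedded 5 μm tumor slices from the HepG2 flank xenograft (male Balb/c nude mice, 10 or 20 mg/kg i.p. daily for 15 days, versus vehicle). Examined by light microscopy at 200, 400 and 1000×.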
# T1 sequence (P22736 whole entry): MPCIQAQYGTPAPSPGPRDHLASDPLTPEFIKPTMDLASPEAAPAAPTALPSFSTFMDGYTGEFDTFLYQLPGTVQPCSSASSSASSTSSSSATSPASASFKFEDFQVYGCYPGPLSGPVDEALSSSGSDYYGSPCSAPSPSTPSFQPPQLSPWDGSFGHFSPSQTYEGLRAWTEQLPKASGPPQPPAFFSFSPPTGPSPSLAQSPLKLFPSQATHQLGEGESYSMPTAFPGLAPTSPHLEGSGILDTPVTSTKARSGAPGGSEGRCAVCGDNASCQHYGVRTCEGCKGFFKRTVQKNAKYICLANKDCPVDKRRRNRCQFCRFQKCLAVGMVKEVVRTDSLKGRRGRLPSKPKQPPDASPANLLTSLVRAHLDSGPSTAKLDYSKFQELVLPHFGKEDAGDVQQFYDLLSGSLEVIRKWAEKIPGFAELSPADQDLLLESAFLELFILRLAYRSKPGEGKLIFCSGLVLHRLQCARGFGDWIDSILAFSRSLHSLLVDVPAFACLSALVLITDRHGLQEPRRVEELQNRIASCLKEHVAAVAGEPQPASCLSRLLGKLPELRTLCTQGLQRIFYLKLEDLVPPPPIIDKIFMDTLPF
smiles,measurement,setting,value
COc1cccc2c(Nc3ccc4[nH]c(C(=O)N/N=C/c5ccc(SC)cc5)cc4c3)cc(C)nc12,Activity,[1],Dose-dependent effect
same,Activity,[2],Active
same,Activity,[3],Active
same,Activity,[4],Active
same,Activity,[5],Active
same,Activity,[6],Dose-dependent effect
same,Activity,[7],Dose-dependent effect
same,Activity,[8],Dose-dependent effect
same,Activity,[9],Dose-dependent effect
same,Activity,[10],Dose-dependent effect
same,Activity,[11],inactive
same,Activity,[12],Active
same,Activity,[13],0.24 g
same,Activity,[14],Active
same,Activity,[15],91.6 RU
same,Activity,[16],Active
same,Activity,[17],65%
same,Activity,[18],55.6%
same,Activity,[19],inactive
same,Activity,[20],Active
